According to ChEMBL document CHEMBL4368882, “Synthesis and biological evaluation against Leishmania donovani of novel hybrid molecules containing indazole-based 2-pyrone scaffolds” (Medchemcomm, 2019):

Legend:
Leishmania donovani [1] = test: Antileishmanial activity against Leishmania donovani MHOM/ET/67/HU3 axenic amastigotes after 72 hrs by resazurin dye-based assay; assay type: functional, organism-based; conditions: MHOM/ET/67/HU3, 72 h
Leishmania donovani [2] = test: Antileishmanial activity against Leishmania donovani MHOM/ET/67/HU3 intramacrophage amastigotes infected in mouse RAW264.7 cells after 48 hrs by SYBR green1 dye-based fluorescence assay; assay type: functional, organism-based; conditions: MHOM/ET/67/HU3, RAW264.7, 48 h
Summary of the method: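 RAW 264.7 macrophages (2 × 10⁴ per well, 24 h preculture) infected with axenic amastigotes at 16:1 parasite:macrophage for 24 h. Extracellular parasites then removed. Two-fold serial dilutions from 100 μM maximum in DMEM complete medium for 48 h. Cells lysed in Direct PCR Lysis Reagent with 3 freeze–thaw cycles and proteinase K 50 μg mL⁻¹ at 55 °C overnight. Extract mixed with SYBR Green I.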

[3] = Cytotoxicity against mouse RAW264.7 cells after 48 hrs by resazurin dye-based assay; assay type: cell-based
Summary of the method: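 RAW 264.7 cells seeded at 2 × 10⁴ per well in DMEM with 10% HIFBS and penicillin–streptomycin, 24 h preculture. Two-fold serial dilutions for 48 h at 37 °C, 5% CO₂. Resazurin (450 μM, 10 μL) added for 4 h in the dark, OD570/OD600 read. CC50 is the concentration reducing macrophage growth by 50%.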

[4] = Selectivity index, ratio of CC50 for mouse RAW264.7 cells to IC50 for Leishmania donovani MHOM/ET/67/HU3 intramacrophage amastigotes infected in mouse RAW264.7 cells; assay type: toxicity, cell-based; conditions: read-out: Ratio CC50/IC50
Summary of the method: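 Ratio of the RAW 264.7 CC₅₀ to the intramacrophage amastigote IC₅₀, both measured in this work.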

Row | Structure (SMILES) | IC50 (Leishmania donovani [2]) [µM] | IC50 (Leishmania donovani [1]) [µM] | CC50 at 48 h [3] [µM] | selectivity ratio [4]
1 | CC1=CC(=O)/C(=C(/C)Nc2ccc3cnn(Cc4ccc(C)cc4)c3c2)C(=O)O1 | > 100 | > 100 | > 100 | –
2 | CC1=CC(=O)/C(=C(/C)Nc2ccc3cn(Cc4ccc(C)cc4)nc3c2)C(=O)O1 | 57.4 | 49.6 | > 100 | –
3 | CCn1ncc2cc(N/C(C)=C3\C(=O)C=C(C)OC3=O)ccc21 | > 100 | > 100 | > 100 | –
4 | CCn1nc(Cl)c2ccc(N/C(C)=C3\C(=O)C=C(C)OC3=O)cc21 | 6.5 | 11 | 6.23 | 0.96
5 | C=CCn1ncc2ccc(N/C(C)=C3\C(=O)C=C(C)OC3=O)cc21 | > 100 | > 100 | > 100 | –
6 | C=CCn1ncc2cc(N/C(C)=C3\C(=O)C=C(C)OC3=O)ccc21 | > 100 | > 100 | > 100 | –
7 | C=CCn1nc(Cl)c2ccc(N/C(C)=C3\C(=O)C=C(C)OC3=O)cc21 | > 100 | > 100 | > 100 | –
8 | CC1=CC(=O)/C(=C(/C)Nc2ccc3c(Cl)n(Cc4ccc(C)cc4)nc3c2)C(=O)O1 | > 100 | > 100 | > 100 | –
9 | CC1=CC(=O)/C(=C(/C)Nc2ccc3c(Cl)nn(Cc4ccc(C)cc4)c3c2)C(=O)O1 | 49.9 | 62.6 | > 100 | –
10 | CC1=CC(=O)/C(=C(/C)Nc2ccc3nn(C)cc3c2)C(=O)O1 | > 100 | > 100 | > 100 | –
11 | CC1=CC(=O)/C(=C(/C)Nc2ccc3c(Cl)n(C)nc3c2)C(=O)O1 | 3.25 | 11.9 | 6.26 | 1.92
12 | CCn1ncc2ccc(N/C(C)=C3\C(=O)C=C(C)OC3=O)cc21 | > 100 | > 100 | > 100 | –
13 | C[C@@H]1[C@H](O)[C@@H](C)/C=C/C=C/C=C/C=C/C=C/C=C/C=C/[C@H](O[C@@H]2O[C@H](C)[C@@H](O)[C@H](N)[C@@H]2O)C[C@@H]2O[C@](O)(C[C@@H](O)C[C@@H](O)[C@H](O)CC[C@@H](O)C[C@@H](O)CC(=O)O[C@H]1C)C[C@H](O)[C@H]2C(=O)O [AMPHOTERICIN B] | 0.115 | – | 4.23 | –

Second part, led by results:

Row | IC50 (Leishmania donovani [2]) [µM] | Structure (SMILES) | IC50 (Leishmania donovani [1]) [µM] | CC50 at 48 h [3] [µM] | selectivity ratio [4]
14 | > 100 | CCn1cc2ccc(N/C(C)=C3\C(=O)C=C(C)OC3=O)cc2n1 | > 100 | > 100 | –
15 | > 100 | CC1=CC(=O)/C(=C(/C)Nc2ccc3cnn(C)c3c2)C(=O)O1 | > 100 | > 100 | –
16 | > 100 | CCn1cc2cc(N/C(C)=C3\C(=O)C=C(C)OC3=O)ccc2n1 | > 100 | > 100 | –
17 | > 100 | C=CCn1cc2ccc(N/C(C)=C3\C(=O)C=C(C)OC3=O)cc2n1 | > 100 | > 100 | –
18 | 2.25 | CCn1nc2cc(N/C(C)=C3\C(=O)C=C(C)OC3=O)ccc2c1Cl | 2.48 | 6.25 | 2.77
19 | > 100 | CC1=CC(=O)/C(=C(/C)Nc2ccc3c(cnn3C)c2)C(=O)O1 | > 100 | > 100 | –
20 | > 100 | CC1=CC(=O)/C(=C(/C)Nc2ccc3c(Cl)nn(C)c3c2)C(=O)O1 | > 100 | > 100 | –
